Test results from ChEMBL document CHEMBL6177935, “Design and synthesis of novel multi-target tetrabromophthalimides as CBS and Topo-II inhibitors and DNA intercalators” (RSC Med Chem, 2024).
≈ marks a conversion by molar mass, not a printed value. Calls of active or inactive are those of the source. The rule behind the calls is not given here.

How the values were obtained:
PC-3 [1] = test: Growth inhibition of human PC-3 cells at 100 ug/ml measured after 48 hrs by SRB assay relative to control; format: functional; conditions: dose 100.0 µg/ml, pooled result: one value given for 15 cell lines, strains, targets or settings
In short: (§1)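 SRB screen on fifteen human cancer lines. Cells seeded at 3×10^3 per well and left 24 h to attach. A single concentration of 100 µg/mL was tested in triplicate wells for 48 h, with 1% v/v DMSO as vehicle control. Cells fixed in 20% TCA, stained with 0.4% SRB and read at 570 nm. Survival fraction = OD treated/OD control.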

HCT-116 = test: Growth inhibition of human HCT-116 cells at 100 ug/ml measured after 48 hrs by SRB assay relative to control; format: functional; conditions: dose 100.0 µg/ml, pooled result: one value given for 15 cell lines, strains, targets or settings; in short: as §1
HeLa [2] = test: Growth inhibition of human HeLa cells measured after 48 hrs by SRB assay; format: functional, cell-based
In short: (§2)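 SRB assay. Cells seeded at 3×10^3 per well and attached 24 h, then exposed for 48 h to 12.5, 25, 50 and 62.5 µg/mL in triplicate wells, with 1% v/v DMSO vehicle. Cells fixed in 20% TCA, stained with 0.4% SRB and read at 570 nm. Survival fraction = OD treated/OD control, and IC50 taken from a sigmoidal dose-response fit.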

A-431 [3] = test: Growth inhibition of human A-431 cells at 100 ug/ml measured after 48 hrs by SRB assay relative to control; format: functional; conditions: dose 100.0 µg/ml, pooled result: one value given for 15 cell lines, strains, targets or settings; in short: as §1
PC-3 [4] = test: Growth inhibition of human PC-3 cells measured after 48 hrs by SRB assay; format: functional, cell-based; in short: as §2
FaDu [5] = test: Growth inhibition of human FaDu cells measured after 48 hrs by SRB assay; format: functional, cell-based; in short: as §2
FaDu [6] = test: Growth inhibition of human FaDu cells at 100 ug/ml measured after 48 hrs by SRB assay relative to control; format: functional; conditions: dose 100.0 µg/ml, pooled result: one value given for 15 cell lines, strains, targets or settings; in short: as §1
MDA-MB-468 [7] = test: Growth inhibition of human MDA-MB-468 cells measured after 48 hrs by SRB assay; format: functional, cell-based; conditions: MDA-MB-468, 48 h; in short: as §2
MDA-MB-468 [8] = test: Induction of apoptosis in human MDA-MB-468 cells assessed as upregulation of Bax expression measured after 1 hr by ELISA relative to control; format: functional
In short: (§3)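 Sandwich ELISA with wells precoated with capture antibody. Samples and standards (7-point curve) incubated 1 h at 37 °C, then biotin detection antibody 1 h at 37 °C, then avidin-HRP 30 min at 37 °C, with washes between steps. TMB added for 10-20 min at 37 °C in the dark, stopped with sulphuric acid and read at 450 nm. Duplicate readings averaged and zero standard subtracted.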

HEp-2 = test: Growth inhibition of human HEp-2 cells at 100 ug/ml measured after 48 hrs by SRB assay relative to control; format: functional; conditions: dose 100.0 µg/ml, pooled result: one value given for 15 cell lines, strains, targets or settings; in short: as §1
Caco-2 = test: Growth inhibition of human Caco-2 cells at 100 ug/ml measured after 48 hrs by SRB assay relative to control; format: functional; conditions: dose 100.0 µg/ml, pooled result: one value given for 15 cell lines, strains, targets or settings; in short: as §1
MDA-MB-468 [9] = test: Growth inhibition of human MDA-MB-468 cells at 100 ug/ml measured after 48 hrs by SRB assay relative to control; format: functional; conditions: dose 100.0 µg/ml, pooled result: one value given for 15 cell lines, strains, targets or settings; in short: as §1
MCF7 = test: Growth inhibition of human MCF7 cells at 100 ug/ml measured after 48 hrs by SRB assay relative to control; format: functional; conditions: dose 100.0 µg/ml, pooled result: one value given for 15 cell lines, strains, targets or settings; in short: as §1
MDA-MB-468 [10] = test: Induction of apoptosis in human MDA-MB-468 cells assessed as upregulation of caspase-7 expression measured after 1 hr by ELISA relative to control; format: functional; in short: as §3
A549 = test: Growth inhibition of human A549 cells at 100 ug/ml measured after 48 hrs by SRB assay relative to control; format: functional; conditions: dose 100.0 µg/ml, pooled result: one value given for 15 cell lines, strains, targets or settings; in short: as §1
A-431 [11] = test: Growth inhibition of human A-431 cells measured after 48 hrs by SRB assay; format: functional, cell-based; in short: as §2
Tubulin = test: Inhibition of [3H]-colchicine binding to biotinylated-tubulin (unknown origin) measured after 45 mins by scintillation counting analysis; format: protein-complex assay, Homo sapiens
In short: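 Scintillation proximity assay run at 37 °C. Incubated 45 min at 37 °C, then the plate was read and percent inhibition calculated from raw counts.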

MDA-MB-468 [12] = test: Induction of apoptosis in human MDA-MB-468 cells assessed as down regulation of MMP2 expression measured after 1 hr by ELISA relative to control; format: functional; in short: as §3
MDA-MB-468 [13] = test: Induction of apoptosis in human MDA-MB-468 cells assessed as down regulation of BCL-2 expression measured after 1 hr by ELISA relative to control; format: functional; in short: as §3
A-375 = test: Growth inhibition of human A-375 cells at 100 ug/ml measured after 48 hrs by SRB assay relative to control; format: functional; conditions: dose 100.0 µg/ml, pooled result: one value given for 15 cell lines, strains, targets or settings; in short: as §1
MDA-MB-468 [14] = test: Induction of apoptosis in human MDA-MB-468 cells assessed as down regulation of MMP9 expression measured after 1 hr by ELISA relative to control; format: functional; in short: as §3
HepG2 = test: Growth inhibition of human HepG2 cells at 100 ug/ml measured after 48 hrs by SRB assay relative to control; format: functional; conditions: dose 100.0 µg/ml, pooled result: one value given for 15 cell lines, strains, targets or settings; in short: as §1
NCI-H1299 = test: Growth inhibition of human NCI-H1299 cells at 100 ug/ml measured after 48 hrs by SRB assay relative to control; format: functional; conditions: dose 100.0 µg/ml, pooled result: one value given for 15 cell lines, strains, targets or settings; in short: as §1
MDA-MB-468 [15] = test: Induction of apoptosis in human MDA-MB-468 cells assessed as upregulation of caspase-8 expression measured after 1 hr by ELISA relative to control; format: functional; in short: as §3
DNA topoisomerase 2-beta [16] = biological target: T1, DNA topoisomerase 2-beta (Homo sapiens, UniProt Q02880); test: Inhibition of human topoisomerase IIB-mediated DNA fragmentation
T1 sequence (Q02880 whole entry, the tested form may be a part): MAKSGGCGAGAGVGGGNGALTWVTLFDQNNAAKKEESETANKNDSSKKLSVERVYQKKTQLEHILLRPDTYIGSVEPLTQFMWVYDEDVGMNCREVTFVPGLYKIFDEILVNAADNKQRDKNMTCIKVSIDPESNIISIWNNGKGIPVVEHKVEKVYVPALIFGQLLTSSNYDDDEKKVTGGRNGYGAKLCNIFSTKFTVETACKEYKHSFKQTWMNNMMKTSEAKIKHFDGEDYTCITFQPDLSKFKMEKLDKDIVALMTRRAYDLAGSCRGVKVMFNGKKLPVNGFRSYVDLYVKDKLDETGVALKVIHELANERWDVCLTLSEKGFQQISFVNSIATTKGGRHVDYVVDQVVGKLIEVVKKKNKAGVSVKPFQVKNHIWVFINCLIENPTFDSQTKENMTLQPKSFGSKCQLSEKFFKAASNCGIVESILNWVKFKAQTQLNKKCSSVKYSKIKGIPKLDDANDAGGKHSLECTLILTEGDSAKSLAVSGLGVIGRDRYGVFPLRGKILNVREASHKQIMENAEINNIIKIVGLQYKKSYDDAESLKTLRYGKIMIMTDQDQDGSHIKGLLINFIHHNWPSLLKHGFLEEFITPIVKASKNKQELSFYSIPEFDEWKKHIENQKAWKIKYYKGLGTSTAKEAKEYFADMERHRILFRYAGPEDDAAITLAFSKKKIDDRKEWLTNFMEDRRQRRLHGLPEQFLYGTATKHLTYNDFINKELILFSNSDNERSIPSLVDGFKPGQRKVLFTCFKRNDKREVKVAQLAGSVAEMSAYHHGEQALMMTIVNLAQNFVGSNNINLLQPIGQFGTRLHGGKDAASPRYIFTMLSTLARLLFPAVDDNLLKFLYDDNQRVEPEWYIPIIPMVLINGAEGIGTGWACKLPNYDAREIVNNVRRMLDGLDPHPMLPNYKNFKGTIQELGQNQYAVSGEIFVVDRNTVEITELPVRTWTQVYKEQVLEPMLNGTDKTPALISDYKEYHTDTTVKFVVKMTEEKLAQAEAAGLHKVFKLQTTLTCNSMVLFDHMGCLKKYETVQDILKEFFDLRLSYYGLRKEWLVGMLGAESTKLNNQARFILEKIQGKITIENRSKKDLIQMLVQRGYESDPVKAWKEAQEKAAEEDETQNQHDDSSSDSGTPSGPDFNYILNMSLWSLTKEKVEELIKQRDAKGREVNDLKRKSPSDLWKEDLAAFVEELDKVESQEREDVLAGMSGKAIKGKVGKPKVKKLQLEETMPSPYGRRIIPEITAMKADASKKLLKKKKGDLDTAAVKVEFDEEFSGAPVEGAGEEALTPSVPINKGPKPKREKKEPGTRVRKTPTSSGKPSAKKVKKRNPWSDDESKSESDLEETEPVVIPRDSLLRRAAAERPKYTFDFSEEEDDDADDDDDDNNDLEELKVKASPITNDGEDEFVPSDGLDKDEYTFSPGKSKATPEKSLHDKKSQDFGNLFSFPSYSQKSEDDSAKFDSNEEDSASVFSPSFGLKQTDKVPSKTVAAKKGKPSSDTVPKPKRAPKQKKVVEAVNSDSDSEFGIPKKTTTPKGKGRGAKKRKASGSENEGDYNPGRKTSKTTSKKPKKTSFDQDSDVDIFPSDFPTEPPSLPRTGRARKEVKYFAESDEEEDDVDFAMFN

MDA-MB-468 [17] = test: Cell cycle analysis in human MDA-MB-468 cells assessed as accumulation of cells at G2-M phase at 3.1 uM measured after 48 hrs by propidium iodide staining based flow cytometry (reference value: 0.27%); format: functional
In short: (§4)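 MDA-MB-468 cells, 2 x 10^5 per well in medium with 10% FBS, grown 24 h at 37 °C, 5% CO₂. Then exposed to 3.1 μM in 1% v/v DMSO for 48 h, washed in cold PBS and fixed in ice-cold 70% ethanol. Stained with PI for 15 min at 37 °C and read by flow cytometry.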

HNO 97 cell line = test: Growth inhibition of human HNO 97 cells at 100 ug/ml measured after 48 hrs by SRB assay relative to control; format: functional; conditions: dose 100.0 µg/ml, pooled result: one value given for 15 cell lines, strains, targets or settings; in short: as §1
MDA-MB-468 [18] = test: Induction of apoptosis in human MDA-MB-468 cells assessed as upregulation of p53 expression measured after 1 hr by ELISA relative to control; format: functional; in short: as §3
HN = test: Growth inhibition of human HN cells at 100 ug/ml measured after 48 hrs by SRB assay relative to control; format: functional; conditions: dose 100.0 µg/ml, pooled result: one value given for 15 cell lines, strains, targets or settings; in short: as §1
MDA-MB-468 [19] = test: Induction of apoptosis in human MDA-MB-468 cells assessed as upregulation of caspase-3 expression measured after 1 hr by ELISA relative to control; format: functional; in short: as §3
MDA-MB-468 [20] = test: Cell cycle analysis in human MDA-MB-468 cells assessed as accumulation of cells at S phase at 3.1 uM measured after 48 hrs by propidium iodide staining based flow cytometry (reference value: 15.3%); format: functional; in short: as §4
HeLa [21] = test: Growth inhibition of human HeLa cells at 100 ug/ml measured after 48 hrs by SRB assay relative to control; format: functional; conditions: dose 100.0 µg/ml, pooled result: one value given for 15 cell lines, strains, targets or settings; in short: as §1
MDA-MB-468 [22] = test: Induction of apoptosis in human MDA-MB-468 cells assessed as upregulation of caspase-9 expression measured after 1 hr by ELISA relative to control; format: functional; in short: as §3
MDA-MB-468 [23] = test: Cell cycle analysis in human MDA-MB-468 cells assessed as accumulation of cells at G0-G1 phase at 3.1 uM measured after 48 hrs by propidium iodide staining based flow cytometry (reference value: 84.43%); format: functional; in short: as §4
DNA topoisomerase 2-beta [24] = biological target: T1, DNA topoisomerase 2-beta; test: Inhibition of human topoisomerase IIB by sandwich ELISA

- IC50 (MDA-MB-468 [7]): 6.7 µg/mL (≈ 11.1 µM)
- IC50 (Tubulin): 3.18 µM
- inhibition (DNA topoisomerase 2-beta [16]): Active
- IC50 (DNA topoisomerase 2-beta [24]): 26.1 µM
SMILES: Cc1nnc(S)n(N2C(=O)c3c(Br)c(Br)c(Br)c(Br)c3C2=O)c1=O
- growth inhibition (GI) (PC-3 [1]): Active
- growth inhibition (GI) (HCT-116): Active
- growth inhibition (GI) (HeLa [2]): Active
- growth inhibition (GI) (A-431 [3]): Active
- growth inhibition (GI) (PC-3 [4]): Active
- growth inhibition (GI) (FaDu [5]): Active
- growth inhibition (GI) (FaDu [6]): Active
- fold change (FC) (MDA-MB-468 [8]): 2.44
- growth inhibition (GI) (HEp-2): Active
- growth inhibition (GI) (Caco-2): Active
- growth inhibition (GI) (MDA-MB-468 [9]): Active
- growth inhibition (GI) (MCF7): Active
- fold change (FC) (MDA-MB-468 [10]): 2.44
- growth inhibition (GI) (A549): Active
- growth inhibition (GI) (A-431 [11]): Active
- fold change (FC) (MDA-MB-468 [12]): 1.9
- fold change (FC) (MDA-MB-468 [13]): 1.81
- growth inhibition (GI) (A-375): Active
- fold change (FC) (MDA-MB-468 [14]): 2.29
- growth inhibition (GI) (HepG2): Active
- growth inhibition (GI) (NCI-H1299): Active
- fold change (FC) (MDA-MB-468 [15]): 2.33
- Activity (MDA-MB-468 [17]): 2.29%
- growth inhibition (GI) (HNO 97 cell line): Active
- fold change (FC) (MDA-MB-468 [18]): 3.61
- growth inhibition (GI) (HN): Active
- fold change (FC) (MDA-MB-468 [19]): 3.42
- Activity (MDA-MB-468 [20]): 9.04%
- growth inhibition (GI) (HeLa [21]): Active
- fold change (FC) (MDA-MB-468 [22]): 3.72
- Activity (MDA-MB-468 [23]): 88.67%
